This is an account of results in ChEMBL document CHEMBL1137990, “Design and synthesis of novel indole beta-diketo acid derivatives as HIV-1 integrase inhibitors” (J Med Chem, 2004).

Some results are limits rather than exact numbers.

The term EC50 denotes the midpoint of the concentration-response curve. A higher EC50 goes with a need for much substance. Broadly, the CC50 is the concentration that lowers cell viability or growth by half. A low value points to greater toxicity to the cells. Usually IC50 stands for the midpoint of a concentration-inhibition curve.

Series [1] has as its target Human immunodeficiency virus type 1 integrase (Human immunodeficiency virus 1) (UniProt Q7ZJM1). The series is described as follows: Selectivity index against HIV-1 integrase.
Series [2] relates to Human immunodeficiency virus 1. The series is described as follows: Effective concentration required for the inhibition of HIV-1 cytopathic effect. It is filed as functional, organism-based. In short, it runs like this:
(§1)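 CEM-SS human T cells at 5 × 10³ cells/well infected with HIV-1 RF (MOI 0.3). Serial compound dilutions added at once; cultured 6 days at 37 °C, 5% CO₂. Viability read by XTT (0.2 mg/mL, 4 h) absorbance at 450 nm. AZT and dextran sulfate run as controls. Toxicity measured on the same plate in uninfected CEM-SS cells.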
Background: Cytopathic effects are the visible damage that an infection or toxin causes in cultured cells.

In series [3] the test system is CEM-SS. The series is described as follows: Cytotoxic concentration against HIV-1 was evaluated in human T-cell line CEM-SS. It is filed as functional. Put shortly:
as §1

The target in series [4] is T1, Human immunodeficiency virus type 1 integrase (Human immunodeficiency virus 1, UniProt Q7ZJM1). The series is described as follows: Inhibitory concentration against HIV-1 integrase mediated strand transfer reaction. In short, it runs like this: (§2)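 Wild-type IN at 200 nM final, preincubated with inhibitor for 30 min at 30 °C in buffer of 50 mM NaCl, 1 mM HEPES pH 7.5, 50 µM EDTA, 50 µM DTT, 10% glycerol, 7.5 mM MnCl₂, 0.1 mg/mL BSA, 10 mM 2-mercaptoethanol, 10% DMSO, 25 mM MOPS pH 7.2. Then 20 nM 5′-³²P-labeled linear oligonucleotide substrate added, 1 h more; quenched with formamide/EDTA loading dye; products resolved on gel.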

In series [5] the target is T1, Human immunodeficiency virus type 1 integrase. The experiment in a line: Inhibitory concentration against HIV-1 integrase mediated 3' processing reaction. In short, it runs like this:
as §2

A short description of series [6]: Therapeutic index is the ratio of CC50 to that of EC50. Conditions: human; read-out: Therapeutic index. In short, it runs like this: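 CC50/EC50 ratio, both values from the same plate. CEM-SS cells were infected with HIV-1 RF (MOI 0.3) or left uninfected, with serial compound dilutions. Cultures ran 6 days at 37 °C. Viability was read by XTT absorbance at 450 nm.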

Sequence of Human immunodeficiency virus type 1 integrase (Human immunodeficiency virus 1) (Q7ZJM1 as listed by the source): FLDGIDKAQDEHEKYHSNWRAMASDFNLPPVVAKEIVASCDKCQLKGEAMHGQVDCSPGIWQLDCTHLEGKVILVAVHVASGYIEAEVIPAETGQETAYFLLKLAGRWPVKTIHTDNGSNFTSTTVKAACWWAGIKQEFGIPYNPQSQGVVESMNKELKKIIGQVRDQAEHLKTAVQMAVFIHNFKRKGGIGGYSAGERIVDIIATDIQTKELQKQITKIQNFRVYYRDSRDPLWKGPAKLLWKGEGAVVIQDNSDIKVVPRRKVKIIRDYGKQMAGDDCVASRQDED
T1 sequence (Q7ZJM1 whole entry): as the sequence (Q7ZJM1 as listed by the source) above

As for `COC(=O)C(=O)CC(=O)c1cc2cc3c(cc2n1C)OCO3`, the Selectivity index in series [1] came to 2. In series [2], this molecule came in with an EC50 greater than 200 µM. Moreover, in series [3], the CC50 was greater than 200 µM. In addition, the results for the IC50 in series [4] and in series [5] were 50 µM and 100 µM, respectively.

Molecule `CCn1c(/C(O)=C/C(=O)C(=O)O)cc2cc3c(cc21)OCO3` registered a Selectivity index in series [1] of 11. This molecule also registered an EC50 in series [2] greater than 57 µM. In series [3], this molecule came in with a 50% cytotoxic concentration (CC50) of 57 µM. The IC50 was 5 µM in series [4] and 55 µM in series [5].

`Cn1c(/C(O)=C/C(=O)C(=O)O)cc2cc3c(cc21)OCO3` returned a Selectivity index in series [1] of 5. Besides, the EC50 in series [2] is greater than 200 µM. This molecule also had a CC50 in series [3] greater than 200 µM. Moreover, the values for the IC50 in series [4] and in series [5] were 2 µM and 11 µM, respectively.

As for `Cn1cc(/C(O)=C/C(=O)C(=O)O)c2cc3c(cc21)OCO3`, in series [1], the Selectivity index came out at 33. The same molecule had an EC50 in series [2] greater than 108 µM. The molecule further returned a CC50 in series [3] of 108 µM. The IC50 in series [4] was 3 µM; in series [5] it was 100 µM.

The molecule `CCn1c(C(=O)CC(=O)C(=O)OC)cc2ccccc21` gave an EC50 in series [2] greater than 60 µM. Besides, the 50% cytotoxic concentration (CC50) in series [3] came to 60 µM.

With `Cn1c(/C(O)=C/C(=O)C(=O)O)cc2ccccc21`, the Selectivity index in series [1] worked out at 8. The same molecule gave an EC50 in series [2] greater than 81 µM. In series [3], this molecule registered a CC50 of 81 µM. Besides, the IC50 in series [4] came to 6 µM; in series [5], 50 µM.

`O=C(O)C(=O)/C=C(\O)c1cc2cc3c(cc2n1Cc1ccccc1)OCO3`: in series [1], the Selectivity index amounted to 17. Besides, in series [2], the EC50 is greater than 3.8 µM. The same molecule came in with a CC50 in series [3] of 3.8 µM. Moreover, the IC50 stood at 2 µM in series [4] and 35 µM in series [5].

In the case of `O=C(O)C(=O)/C=C(\O)c1cn(Cc2ccccc2)c2ccccc12`, the Selectivity index in series [1] came to 12. Further, the IC50 was 1 µM in series [4] and 12 µM in series [5].

`CCn1c(/C(O)=C/C(=O)C(=O)O)cc2ccccc21` came in with a Selectivity index in series [1] of 10. This molecule also yielded an EC50 in series [2] greater than 110 µM. The same molecule showed a 50% cytotoxic concentration (CC50) in series [3] of 110 µM. Further, the IC50 came to 1.6 µM in series [4] and 16 µM in series [5].

For `COC(=O)C(=O)CC(=O)c1cc2ccccc2n1C`, the Selectivity index in series [1] came to 2. For the same molecule, the EC50 in series [2] is greater than 106 µM. For the same molecule, in series [3], it took 106 µM to reach half-maximal cytotoxicity (CC50). In addition, the IC50 is 45 µM in series [4] and 100 µM in series [5].

In turn, `COC(=O)C(=O)CC(=O)c1cc2cc3c(cc2n1Cc1ccccc1)OCO3` yielded a Selectivity index in series [1] of 7. The EC50 in series [2] is greater than 1.1 µM. The midpoint of cytotoxicity in series [3], the CC50, lay at 1.1 µM. Also, the IC50 in series [4] worked out at 14 µM; in series [5], 100 µM.

Regarding `CCn1c(C(=O)CC(=O)C(=O)OC)cc2cc3c(cc21)OCO3`, in series [1], the Selectivity index was 1.3. Moreover, the EC50 in series [2] was greater than 75 µM. Besides, in series [3], the midpoint of cytotoxicity, the CC50, lay at 75 µM. In addition, the IC50 in series [4] is 65 µM; in series [5], 85 µM.

On to `COC(=O)C(=O)CC(=O)c1cn(C)c2cc3c(cc12)OCO3`, for which, in series [1], the Selectivity index is greater than 1.6. In addition, in series [2], the EC50 was greater than 31 µM. The molecule further returned a CC50 in series [3] of 31 µM. Besides, the IC50 in series [4] is 60 µM; in series [5] it was greater than 100 µM.

`CCn1cc(/C(O)=C/C(=O)C(=O)O)c2ccccc21`: the Selectivity index in series [1] is 31. In addition, the EC50 in series [2] came to 9 µM. In series [3], this molecule returned a CC50 of 108 µM. Besides, the selectivity ratio in series [6] stood at 12. Also, the IC50 came to 3 µM in series [4] and 93 µM in series [5].

On to `O=C(O)C(=O)/C=C(\O)c1cc2ccccc2n1Cc1ccccc1`, for which the Selectivity index in series [1] was determined as 20. The IC50 in series [4] was determined as 1 µM; in series [5] it was 20 µM.

Molecule `Cn1cc(/C(O)=C/C(=O)C(=O)O)c2ccccc21` returned a Selectivity index in series [1] of 50. Further, in series [2], the midpoint of the response, the EC50, lay at 37 µM. Besides, the CC50 in series [3] is greater than 200 µM. Further, the selectivity ratio in series [6] is greater than 5.4. The IC50 in series [4] amounted to 2 µM; in series [5] it was 100 µM.

In the case of `CCn1cc(C(=O)CC(=O)C(=O)OC)c2ccccc21`, the Selectivity index in series [1] was greater than 3.8. This molecule also came in with an EC50 in series [2] of 19 µM. In series [3], the CC50 is greater than 200 µM. In addition, in series [6], the selectivity ratio was greater than 10.5. The IC50 was 26 µM in series [4] and greater than 100 µM in series [5].

For `CCn1cc(/C(O)=C/C(=O)C(=O)O)c2cc3c(cc21)OCO3`, the Selectivity index in series [1] turned out to be 15. Also, a half-maximal response in series [2] (EC50) required 123 µM. The half-maximal cytotoxic concentration (CC50) in series [3] is greater than 200 µM. In series [6], the selectivity ratio is greater than 1.6. The IC50 in series [4] was 3 µM; in series [5], 45 µM.
